Screening data from PubChem BioAssay.
MDM2 E3 inh = inhibitors of human Mdm2 E3 ubiquitin ligase | Q00987 | cell-based MDM2 ubiquitination luciferase reporter, 2 h; 0 = plate control, 100 = twice control, blank-subtracted | signal enhancement, % at 5 µM | 210,000 compounds, 0.11% hits;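 active = signal enhancement of 30% or more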;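 note: luminescence tracks abundance of the self-degrading MDM2-luciferase fusion protein; higher signal means inhibition of MDM2 E3 ligase activity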
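system = mammalian cells stably expressing self-ubiquitinating, self-degrading MDM2 E3–luciferase fusion | quantity = 2000 cells per well seeded | incubation = 4 h cell settling then 2 h compound exposure, 37 °C | signal = SteadyLite luminescence, 15 min reagent step | benchmarks = plate control and blank wells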
Hsp70 activator = switches on Hsp70 transcription | HeLa Hsp70 promoter luciferase reporter, luminescence; scaled: vehicle 0, proteasome-inhibitor control 100% | activation, % at 10 µM | AID 1203 | 200,000 compounds, 0.04% hits;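 active = activation above the mean across all tested compounds plus 3 SD, cutoff set per campaign, cut at about 5.5% in these data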;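 note: 100% = MG132 at 30 µM as the positive control and 0% = DMSO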
S1P3 antagonist = S1P3 (human) receptor antagonism; inhibition, % at 4.98 µM; 170,000 compounds, 0.27% hits; Q99500; CHO S1P3 NFAT-BLA reporter, FRET fluorescence, antagonist mode;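 active = inhibition above the plate cutoff, the mean inhibition of test wells on that plate plus 3 SD, cut at about 28% in these data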;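 note: cells challenged with S1P at its EC80 of 0.8 µM; blue over green emission ratio from cleaved BLA substrate after 4 h stimulation; 0% = S1P-stimulated wells and 100% = unstimulated DMSO-only wells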
Target sequence (Q99500 whole entry, looked up): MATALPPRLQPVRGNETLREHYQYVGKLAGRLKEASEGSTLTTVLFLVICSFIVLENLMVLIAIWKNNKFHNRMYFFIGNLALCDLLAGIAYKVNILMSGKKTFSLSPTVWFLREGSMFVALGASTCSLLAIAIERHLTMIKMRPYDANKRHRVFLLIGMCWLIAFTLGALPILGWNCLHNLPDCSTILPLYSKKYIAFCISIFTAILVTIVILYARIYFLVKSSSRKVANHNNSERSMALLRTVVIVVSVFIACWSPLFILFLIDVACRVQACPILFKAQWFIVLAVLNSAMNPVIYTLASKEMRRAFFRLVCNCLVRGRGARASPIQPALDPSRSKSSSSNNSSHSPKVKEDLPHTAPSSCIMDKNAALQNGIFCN
CHOP inhibitor = blocks CHOP induction under ER stress. CHO-K1 CHOP-promoter luciferase, tunicamycin-induced, 15-18 h. inhibition, % at 10 µM. 220,000 compounds, 3.8% hits. AID 2732;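 active = compounds that reduced the stress-induced luciferase reporter signal by more than about 70% of percent inhibition, limit read from the data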;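 note: 0% = tunicamycin plus vehicle and 100% = wells without tunicamycin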
Active calls of the source: *; · = no result given; ! = a repeat was not active. Most compounds without a hit are left out; they make up all but 4% or so of the library.

SMILES | MDM2 E3 inh | Hsp70 activator | S1P3 antagonist | CHOP inhibitor
COc1ccc(S(=O)(=O)Nc2ccccc2)cc1OC | 6.0 | -0.2 | · | -6.1
O=C(CSc1nnc(CNc2ccc(F)cc2)o1)OC1CCCCC1 | 12.4 | -0.2 | · | 10.2
COc1nc(C)nc2c1sc(=S)n2C | -12.1 | -0.2 | -17.9 | 71.0*
Cc1ccc(S(=O)(=O)N/N=C\c2cccnc2)cc1 | -7.4 | -0.1 | · | 30.9
Cc1cccc(C)c1N(CC(O)Cn1c2ccccc2c2ccccc21)S(C)(=O)=O (configuration not stated) | -15.2 | -0.4 | · | 43.1
Cc1ccc(-n2nc(C)c(=O)c(-c3ccccc3)c2NC(=O)c2cccs2)cc1 | -17.2 | · | 4.7 | -7.3
CCOC(=O)C1CCCN(Cc2c(Cl)cccc2Cl)C1 (configuration not stated) | -0.5 | -0.1 | -11.1 | 70.6*
Cc1ccc(CN2CCC(c3cc(-c4cccs4)n[nH]3)CC2)cc1 | -27.0 | -0.2 | -7.9 | 21.9
CCOc1ccc(S(=O)(=O)N(CC)CC)cc1NS(=O)(=O)c1ccc(F)c(F)c1F | -0.3 | 0.0 | -13.8 | -2.6
Cc1ccccc1-c1nc(S(=O)(=O)c2ccc(Cl)cc2)c(NCCN2CCOCC2)o1 | -16.3 | -0.2 | · | 89.9*
COc1ccccc1NC(=O)c1c(N=Cc2cccc([N+](=O)[O-])c2)cnn1C | -6.9 | · | -6.5 | -11.1
O=C(Nc1ccc(N2CCCCC2)cc1)c1ccccn1 | -87.9 | -0.7 | -18.5 | 93.9*
CC(=C\c1ccccc1)/C=C1/SC(=S)N(CCC(=O)Nc2ccccn2)C1=O | -8.6 | -0.2 | -9.1 | 8.8
COC(=O)C1CCN(C(=O)Cc2c(OC)ccc3cc(Br)ccc23)CC1 | -6.2 | -0.1 | 4.3 | 11.9
Cc1ccc(-c2nc(-c3ccccn3)no2)cc1Cl | 0.8 | -0.4 | 1.2 | 82.7*
O=c1c2cc3c(cc2[nH]c(=S)n1C1CCN(Cc2ccccc2)CC1)OCO3 | -17.7 | -0.2 | 1.0 | -3.9
O=C1N/C(=N\N=C\c2cccs2)SC1Cc1cccc(Cl)c1Cl (configuration not stated) | -3.3 | -0.3 | -8.4 | 64.7
CCc1ccc2c(c1)C(c1ccc([N+](=O)[O-])cc1)=NNC(c1ccc(Br)cc1)=N2 | -5.3 | -0.3 | -11.8 | 83.7*
O=C(O)COn1c(-c2ccc(Cl)cc2)nc2ccc(Cl)cc21 | -46.5 | 0.1 | 4.8 | -6.8
C[C@@H]1CN(Cc2nc(-c3ccc(Cl)cc3)no2)C[C@H](C)O1 | -0.3 | -0.3 | 11.7 | 6.0
O=[N+]([O-])c1ccc(Nc2nc(N/N=C/c3cccc(F)c3)nc(N3CCCC3)n2)cc1 | -19.5 | -0.1 | -11.3 | 16.4
CCN(CC)S(=O)(=O)c1ccc(C)c(NC(=S)N2CCN(C/C=C/c3ccccc3)CC2)c1 | -14.9 | 0.0 | 5.5 | 80.6*
O=C(Nc1ccc(N2CCCC2)c(S(=O)(=O)Nc2cccc(C(F)(F)F)c2)c1)c1cccs1 | 3.0 | -0.2 | -6.7 | 90.3*
CCN(C(=O)Cn1nc(C(=O)O)c2ccccc2c1=O)C1CCCCC1 | -7.8 | 0.1 | 1.2 | 15.0
COc1ccc(OC)c(/C=N\NC(=O)CSc2nnc(CCCc3ccc(OC)c(C)c3)o2)c1 | 2.7 | -0.2 | · | 63.6
SMILES | MDM2 E3 inh | Hsp70 activator | S1P3 antagonist | CHOP inhibitor
COC(=O)c1cc(Nc2cc(C)c3ccc(O)cc3n2)cc(C(=O)OC)c1 | -6.0 | · | 9.6 | 71.0*
O=C(NC1CCCC1)C(c1ccc(F)cc1)N(Cc1ccc(Cl)cc1)C(=O)CCl (configuration not stated) | -9.8 | -0.1 | -1.0 | 106.2*
O=C(COc1ccc(S(=O)(=O)NC2CCCCC2)cc1Cl)Nc1ccc2c(c1)OCO2 | -4.6 | -0.2 | · | 85.6*
CC(=O)C1=C(C)NC(SCC(=O)Nc2nc3ccccc3s2)=C(C#N)C1c1ccc(Cl)cc1 (configuration not stated) | -6.4 | -0.3 | -9.2 | 84.6*
CC(=O)SC1CC2=CC(=O)CC[C@]2(C)C2CC[C@@]3(C)C(CC[C@@]34CCC(=O)O4)C12 (some centres not stated) | · | · | · | 2.5
O=C(CCSc1nnc(-c2ccncc2)o1)Nc1ccc(F)cc1 | -11.8 | -0.2 | 14.3 | -8.4
Cc1[nH]c2ccccc2c1CN1CCc2ccccc2C1 | -11.8 | -0.1 | · | 91.2*
Cc1cc(SCC(=O)OC/C(O)=C(\C#N)c2nc3ccccc3[nH]2)c(C)cc1Br | -91.7 | -0.4 | 14.0 | 70.5*
O=C1[C@H](CC[C@H](O)c2ccc(F)cc2)[C@@H](c2ccc(O)cc2)N1c1ccc(F)cc1 | · | -0.3 | -5.1 | 19.0
Cc1ccc(Nc2ncc3c(n2)CC(C)CC3=O)c(C)c1 (configuration not stated) | -23.1 | · | -1.5 | 22.3
Clc1ccc(CSc2nnc(CNc3cccc(Cl)c3)o2)cc1 | -19.2 | -0.1 | · | 93.1*
CCCN(CC1CC1)c1nc(C)nc(Nc2c(Cl)cc(Cl)cc2Cl)c1Cl | · | · | · | -5.9
CCOc1ccccc1C(=O)Nc1nnc(C(C)C)s1 | -7.9 | 0.2 | -10.0 | 75.7*
O=C(Cc1cccs1)Nc1nc2c(ccc3ccccc32)s1 | -1.2 | -0.2 | · | 80.9*
COC(=O)c1cc(=O)c2c(C)nc(C(Cl)(Cl)Cl)nc2[nH]1 | 0.4 | -0.3 | -26.9 | 31.6
Cc1sc2ncn3ncnc3c2c1C | -16.2 | -0.5 | 41.1 | 89.6*
COc1cccc(C(=O)N=c2sc3cc(S(C)(=O)=O)ccc3n2C)c1 | -0.9 | 0.2 | -7.1 | 27.1
CCOC(=O)C1=C(N)c2ccccc2CC1C1CCCC1 (configuration not stated) | -13.7 | · | -8.7 | 90.9*
CCCCc1nc(NCC2CCCO2)c(C#N)c2c1COC(C)(C)C2 (configuration not stated) | -20.2 | 1.1 | · | 86.3*
CCOc1ccccc1N1CCN(C(=S)NCc2ccc(Cl)cc2)CC1 | -6.0 | -0.1 | -5.2 | 52.3
CCC(C)NC(=O)CS(=O)(=O)Cc1nc(-c2cccc(OC)c2)oc1C (configuration not stated) | -17.9 | -0.2 | 85.4* | 23.6
Cn1cc(SCC(=O)Nc2nc3ccccc3s2)c2ccccc21 | -6.0 | -0.1 | · | 71.1*
O=C(Cc1ccccc1F)Nc1nc(-c2cccnc2)cs1 | -4.1 | 0.0 | -3.5 | 80.6*
Cc1ccc(C(=O)N2CCN(c3ccc(NC(=O)c4ccc(Br)o4)cc3)CC2)cc1 | -19.2 | -0.5 | · | 71.7*
O=C(Nc1ccc2c(c1)OCO2)Nc1ccc2c(c1)OCO2 | -19.6 | 0.1 | -21.9 | 19.3
COc1ccc(C2CC(C)(c3ccc(OC)cc3OC)Nc3ccccc3N2)c(OC)c1 (configuration not stated) | -16.8 | -0.2 | 3.3 | 79.7*
O=C(Nc1ccc2c(c1)OCO2)Nc1ccc(Cl)cc1Cl | -17.0 | 0.5 | · | 91.2*
Cc1ccc(-n2nc(C)c3c(C)c(CCC(=O)NCc4ccccc4)c(C)nc32)cc1 | 0.6 | -0.1 | · | 70.2*
COc1ccc(CC(=O)N2CCN=C2SCc2cccc([N+](=O)[O-])c2)cc1 | -5.3 | 0.0 | 2.1 | 7.8
CC1CCC(C(C)C)C(OC(=O)Cn2c(-c3ccc(Br)cc3)[n+](C)c3ccccc32)C1 (configuration not stated) | -5.5 | -0.3 | 4.4 | 90.2*!
